From PubChem BioAssay
This is a sample that favours compounds with a hit; in the whole collection about 2.6% have one here.
RAD54 branch: inhibitors of human RAD54 branch migration | RAD54 Holliday junction branch migration, FAM/BHQ fluorescence | inhibition, % at 10.4 µM | 360,000 tested, 0.14% active | AID 602329;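 active means mean normalized replicate activity at least 40 and at least half of replicates scoring 40 or more; inconclusive means only one of the two criteria met; inactive means mean below 40 and under half of replicates reaching 40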;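 further: 0% = median of neutral control wells and 100% = median of positive control wells; inhibitors cause a drop in the FAM fluorescence signal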
rRNA inh HTS: inhibits bacterial ribosomal RNA function over humanized ribosomes; E. coli WT GFP vs humanized-ribosome RFP mutants, fluorescence, 24 h; active compounds read low; DMSO median 0, no signal -100; GFP signal change (wild-type ribosome), % (no concentration beside the values); 350,000 tested, 1.6% active; AID 720706;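 active means significant combined selectivity score with lowered wild-type GFP, culture density cut under 30%, mutant RFP and density less affected; inactive means any of these conditions unmet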
INS-1E GSIS act: primary screen for activators of insulin secretion dependent on glucose, INS-1E cells, GLuc reporter luminescence; INS-1E GLuc reporter insulin secretion, 2-3 h; activation, % at 16.6 µM; 370,000 tested, 0.61% active; AID 743287;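 active means lowest replicate activation of at least 40%, so every replicate reaches that level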;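 further: 0% = median of neutral control wells and 100% = median of IBMX positive control wells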
MLL AF4-AF9 inh: blocks AF4 peptide binding to human AF9. P42568. AlphaScreen, biotin-AF4 peptide binding to FLAG-AF9. inhibition, % at 10 µM. 350,000 tested, 0.47% active;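 active means every replicate reaching a set inhibition limit, whatever the replicate mean, cut at about 25% in these data; inconclusive means mean inhibition reaches that limit but some replicates miss it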;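 further: 0% = plate neutral control median and 100% = total signal loss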
E-sel inducer: induces E-selectin expression in human endothelial cells; 260,000 tested, 0.37% active; AID 686992; P16581; HUVEC E-selectin immunofluorescence imaging; normalized: neutral wells 0, TNF-alpha wells 100; activation, % at 7.58 µM;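 active means mean E-selectin-positive cell signal at least 10% of the positive control, reached in at least 60% of replicates, without over 20% cell loss; inconclusive means no rule given, readout overlaps actives, possibly toxicity-flagged; inactive means the rest, including those meeting only one limit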
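System: HUVEC, human umbilical vein endothelial cells; quantity: 3,000 cells/well; buffer or medium: EGM-2 medium, gelatin-coated wells; dosing: single-point compound dose; detection: immunofluorescence imaging; evaluation: % PE-positive cells; benchmarks: TNF-alpha, DMSO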
RAD52 inh: inhibitors of human RAD52 DNA annealing; recombinant RAD52 DNA annealing, FRET fluorescence; AID 651710; P43351; inhibition, % at 18.7 µM; 360,000 tested, 0.46% active;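 active means every replicate showing at least 50% inhibition; inconclusive means mean inhibition at least 50% but not in every replicate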
Target sequence (P43351 whole entry, looked up): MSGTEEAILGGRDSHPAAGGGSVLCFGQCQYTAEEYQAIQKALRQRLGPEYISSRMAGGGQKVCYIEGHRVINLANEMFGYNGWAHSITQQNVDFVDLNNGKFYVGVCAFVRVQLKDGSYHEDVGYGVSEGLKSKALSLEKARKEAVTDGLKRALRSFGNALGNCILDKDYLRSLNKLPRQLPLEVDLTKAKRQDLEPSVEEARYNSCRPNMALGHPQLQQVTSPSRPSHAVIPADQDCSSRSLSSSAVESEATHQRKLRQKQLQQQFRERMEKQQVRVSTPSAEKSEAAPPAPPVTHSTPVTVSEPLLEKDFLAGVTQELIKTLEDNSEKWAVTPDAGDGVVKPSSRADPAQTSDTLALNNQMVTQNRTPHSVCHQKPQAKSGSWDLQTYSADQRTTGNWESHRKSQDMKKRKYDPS
An asterisk follows results filed as active; ? = inconclusive; nt = no result given.

SMILES	RAD54 branch	rRNA inh HTS	INS-1E GSIS act	MLL AF4-AF9 inh	E-sel inducer	RAD52 inh
CCC(=O)Nc1ccc(Cl)c(NC(=S)NC(=O)COc2ccccc2)c1	nt	8	-5	1	0	-6
CCOC(=O)Cc1csc(NC(=O)CCSc2ccccc2)n1	2	-21*	-21	-2	0	4
CS(=O)(=O)NCCNc1cc(Cl)ccc1[N+](=O)[O-]	1	4	-1	0	95*	-62
COc1ccc2oc(C)c(C(=O)c3ccccc3)c2c1	nt	-30*	13	-1	0	-7
S=c1[nH]nc(-c2ccccc2Cl)n1/N=C/C=C/c1ccco1	6	-1	6	47*	0	-18
O=C(c1cc(COc2c(F)cccc2F)on1)N1CCc2ccccc2C1	-11	-23*	5	-2	nt	-4
O=C(O)c1cc(-c2cccs2)nn1-c1ccccc1	8	-10	9	-1	-2	-18
CO[C@H](CN(C)S(=O)(=O)c1ccccc1)[C@H](C)CN(C(=O)Nc1ccccc1F)[C@H](C)CO	5	1	6	-1	0	1
COCCN=c1scc(-c2cccs2)n1/N=C/c1ccc(O)c(O)c1O	nt	6	-25	53*	nt	-13
O=C(Nc1ccnn1C1CCN(C2CCC2)CC1)c1ccccc1Cl	-3	23	64*	0	0	0
CC(=O)Nc1ccc(NC(=O)C(C)OC(=O)CCCc2c[nH]c3ccccc23)cc1 (stereo unspecified)	3	1	12	4	0	-13
CCCC#Cc1ccc([C@H]2[C@@H](CO)N3C(=O)CN(C(=O)Nc4ccc(F)cc4)C[C@@H]23)cc1	nt	-18	-13	2	1	nt
Cc1noc(C)c1S(=O)(=O)N(C)C[C@H]1Oc2c(NC(=O)c3nc4ccccc4s3)cccc2C(=O)N([C@H](C)CO)C[C@H]1C	nt	-3	5	nt	nt	nt
COc1ccc(C(C)=O)cc1COC(=O)CCC(=O)c1cccs1	-5	-3	44*	-3	nt	2
COc1ccc(NC(=O)COc2ccc(C(=O)OCC(=O)N(C(C)C)C(C)C)cc2OC)cc1	3	-27*	-17	-1	nt	-12
Cc1noc(C)c1S(=O)(=O)Nc1cccc2c1O[C@H](CN(C)S(=O)(=O)c1ccccc1)[C@H](C)CN([C@H](C)CO)C2=O	-6	-1	7	-13	0	-194
Cc1noc(C)c1NC(=O)NCC[C@H]1CC[C@@H](NC(=O)Cc2cccnc2)[C@H](CO)O1	-3	3	6	5	-1	-4
CC(C)CC#Cc1ccc2c(c1)O[C@@H](CN(C)C(=O)c1cnccn1)[C@@H](C)CN([C@@H](C)CO)S2(=O)=O	5	1	-13	2	1	8
C[C@]12c3[nH]c4ccc(Cl)cc4c3CCN1C(=O)[C@@H](CC(=O)NCc1ccco1)C[C@@H]2C(=O)N1CCCCC1	1	-3	-14	6	53*	-3
Cc1nc(-c2ccccc2)sc1-c1ccn[nH]1	1	-19	44	-3	nt	-5
O=C(O)c1cccc(N2C(=O)c3ccc4c5c(ccc(c35)C2=O)C(=O)N(c2cccc(C(=O)O)c2)C4=O)c1	-8	7	20	-3	nt	-6
Brc1ccc(/C=N/n2cnnc2)s1	nt	-51*	-37	nt	5	-8
C[C@@H]1CN([C@@H](C)CO)C(=O)c2c(c3ccccc3n2C)-c2ccccc2CO[C@@H]1CN(C)C(=O)[C@H](C)c1ccccc1	nt	1	-3	3	-1	20
C[C@@H]1CCCCO[C@@H](CN(C)S(C)(=O)=O)[C@H](C)CN([C@@H](C)CO)C(=O)c2cc(N(C)C)ccc2O1	4	4	27	-1	2	-67
Cc1ccc(C(CC(=O)O)NC(=O)c2ccc(S(=O)(=O)N3CC(C)OC(C)C3)cc2)cc1 (stereo unspecified)	4	7	58*	-1	-1	-10
COc1ccc(/C=C(\NC(=O)c2ccc([N+](=O)[O-])cc2)C(=O)NCCCN2CCOCC2)cc1	4	-14*	3	-3	0	-11
COCC(=O)Nc1ccc2c(c1)[C@@H]1C[C@H](CC(=O)NC3CCCCC3)O[C@H](CO)[C@@H]1O2	-5	-3	-1	-1	0	20
C[C@H](CO)N1C[C@H](C)[C@H](CN(C)Cc2ccncc2)Oc2c(NC(=O)Nc3ccc(F)cc3)cccc2C1=O	-8	5	4	-2	105*	3
